Laboratory results taken from ChEMBL document CHEMBL3875165, “Novel broad-spectrum and long-acting parenteral cephalosporins having an acyl cyanamide moiety at the C-3 terminal: Synthesis and structure-activity relationships” (Eur J Med Chem, 2016).

Experiments:
[1] = Protein binding in ICR mouse plasma after 30 mins by ultra-filtration method; assay type: ADME, cell-free; settings: read-out: PPB (converted)
Summary of the method: (§1)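 Mouse or monkey plasma was adjusted to pH 7 with CO2 and spiked with compound to a final 10 µg/ml. It was incubated 30 min at 37 °C, then ultrafiltered by centrifugation at 3200 rpm for 30 min at 25 °C. Free drug in the filtrate was measured by bioassay to give the bound fraction.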

Staphylococcus aureus = experiment: Antibacterial activity against Staphylococcus aureus SMITH after 20 hrs by agar dilution method; assay type: functional
Summary of the method: (§2)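 Agar dilution MIC on Sensitivity Disk Agar-N with 2-fold serial drug dilutions. Overnight Mueller Hinton broth cultures were diluted to about 10^6 CFU/mL, and 1 µL spots were applied. Plates were incubated 20 h at 37 °C before scoring.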

Streptococcus pneumoniae [2] = experiment: Antibacterial activity against penicillin-resistant Streptococcus pneumoniae SR16675 after 20 hrs by agar dilution method; assay type: functional; settings: SR16675, 20 h
Summary of the method: (§3)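 Agar dilution on Sensitivity Disk Agar-N. Overnight Mueller Hinton broth cultures were diluted to about 10^6 CFU/mL, and 1 µL spots were placed on agar plates holding 2-fold serial dilutions of antibiotic. Plates were incubated 20 h at 37 °C and then MICs were scored.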

Streptococcus pneumoniae [3] = experiment: Antibacterial activity against penicillin-resistant Streptococcus pneumoniae SR16750 after 20 hrs by agar dilution method; assay type: functional; settings: SR16750, 20 h; summary of the method: as §3
Haemophilus influenzae [4] = experiment: Antibacterial activity against beta-lactamase non-producing penicillin-resistant Haemophilus influenzae SR11435 after 20 hrs by agar dilution method; assay type: functional; settings: SR11435, 20 h; summary of the method: as §3
Haemophilus influenzae [5] = experiment: Antibacterial activity against beta-lactamase non-producing penicillin-resistant Haemophilus influenzae SR24106 after 20 hrs by agar dilution method; assay type: functional; settings: SR24106, 20 h; summary of the method: as §3
Moraxella catarrhalis = experiment: Antibacterial activity against Moraxella catarrhalis SR24290 after 20 hrs by agar dilution method; assay type: functional; settings: SR24290, 20 h; summary of the method: as §2
Escherichia coli = experiment: Antibacterial activity against Escherichia coli NIHJ JC-2 after 20 hrs by agar dilution method; assay type: functional; settings: NIHJ JC-2, 20 h; summary of the method: as §2
[6] = Half life in mouse at 20 mg/kg, iv administered as bolus dose by band-culture bioassay; settings: in vivo
[7] = Total clearance in mouse at 20 mg/kg, iv administered as bolus dose by band-culture bioassay; settings: in vivo
[8] = AUC (0 to infinity) in mouse at 20 mg/kg, iv administered as bolus dose by band-culture bioassay; settings: in vivo
[9] = AUC (0 to infinity) in monkey at 20 mg/kg, iv administered as bolus dose by HPLC method; assay type: ADME, organism-based, Macaca mulatta; parameters: dose 20 mg/kg, time infinity, route intravenous; settings: rhesus monkey, in vivo
Summary of the method: (§4)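 Three monkeys per group received a single iv bolus of 20 mg/kg (1 mL/kg). Plasma levels were measured by HPLC. AUC0-∞, CLtot and T1/2 came from a 2-compartment fit.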

[10] = Half life in monkey at 20 mg/kg, iv administered as bolus dose by HPLC method; assay type: ADME, organism-based, Macaca mulatta; settings: rhesus monkey, in vivo; summary of the method: as §4
[11] = Total clearance in monkey at 20 mg/kg, iv administered as bolus dose by HPLC method; assay type: ADME, organism-based, Macaca mulatta; settings: rhesus monkey, in vivo; summary of the method: as §4
[12] = Protein binding in cynomolgus monkey plasma after 30 mins by ultra-filtration method; assay type: ADME, cell-free, Macaca fascicularis; settings: read-out: PPB (converted); summary of the method: as §1

Row | SMILES | fraction unbound at 0.5 h [1] | MIC (Staphylococcus aureus) [µg/mL] | MIC (Streptococcus pneumoniae [2]) [µg/mL] | MIC (Streptococcus pneumoniae [3]) [µg/mL] | MIC (Haemophilus influenzae [4]) [µg/mL] | MIC (Haemophilus influenzae [5]) [µg/mL] | MIC (Moraxella catarrhalis) [µg/mL] | MIC (Escherichia coli) [µg/mL] | half-life [6] [min] | clearance [7] [mL/min/kg] | AUC(0-inf) [8] [ng·h/mL] | AUC [9] [ng·h/mL] | half-life [10] [min] | clearance [11] [mL/min/kg] | fraction unbound at 0.5 h [12]
1 | CCO/N=C(\C(=O)N[C@@H]1C(=O)N2C(C(=O)[O-])=C(C=CC[n+]3ccc(-c4cc(/C([O-])=N/C#N)[nH]n4)cc3)CS[C@H]12)c1csc(N)n1.[Na+] | 0.76 | 0.25 | 0.25 | 0.5 | 0.125 | 0.25 | 1 | 0.125 | 51 | 19.1 | 17400 | – | – | – | –
2 | CCO/N=C(\C(=O)N[C@@H]1C(=O)N2C(C(=O)[O-])=C(/C=C/C[n+]3ccc4c(/C([O-])=N\C#N)cccc4c3)CS[C@H]12)c1csc(N)n1.[Na+] | 0.97 | 0.5 | 0.25 | 0.5 | 0.063 | 0.125 | 2 | 0.125 | 43.8 | 23.5 | 14200 | 10600 | 91.2 | 1.59 | 0.42
3 | N#C/N=C(\[O-])c1cc(-c2cc[n+](CC3=C(C(=O)[O-])N4C(=O)[C@@H](NC(=O)/C(=N\OCCF)c5csc(N)n5)[C@H]4SC3)cc2)n[nH]1.[Na+] (stereo in doubt) | 0.76 | 1 | 0.25 | 0.5 | 0.063 | 0.125 | 1 | 0.25 | 63.6 | 26.2 | 12700 | – | – | – | –
4 | CCO/N=C(\C(=O)N[C@@H]1C(=O)N2C(C(=O)[O-])=C(/C=C\C[n+]3ccc(-c4cc(/C([O-])=N/C#N)[nH]n4)cc3)CS[C@H]12)c1csc(N)n1.[Na+] | – | 0.25 | 0.5 | 1 | 0.25 | 0.5 | 1 | 0.125 | – | – | – | – | – | – | –
5 | CCO/N=C(\C(=O)N[C@@H]1C(=O)N2C(C(=O)[O-])=C(/C=C/C[n+]3ccc(-c4c[nH]c(/C([O-])=N/C#N)c4)cc3)CS[C@H]12)c1csc(N)n1.[Na+] | 0.75 | 0.25 | 0.125 | 0.25 | 0.063 | 0.125 | 8 | 0.125 | 55.8 | 18.9 | 17600 | 20200 | 255 | 0.84 | 0.3
6 | CCO/N=C(\C(=O)N[C@@H]1C(=O)N2C(C(=O)[O-])=C(/C=C/C[n+]3ccc(-c4csc(/C([O-])=N/C#N)n4)cc3)CS[C@H]12)c1csc(N)n1.[Na+] | 0.69 | 0.5 | 0.125 | 0.25 | 0.063 | 0.25 | 2 | 0.125 | 44.4 | 12.2 | 27400 | 48000 | 310 | – | 0.23
7 | CCO/N=C(\C(=O)N[C@@H]1C(=O)N2C(C(=O)[O-])=C(C[n+]3ccc(-c4cc(/C([O-])=N/C#N)[nH]n4)cc3)CS[C@H]12)c1csc(N)n1.[Na+] (stereo in doubt) | 0.77 | 1 | 0.25 | 0.5 | 0.063 | 0.25 | 0.5 | 0.5 | 68.4 | 30.8 | 10800 | – | – | – | –
8 | CCO/N=C(\C(=O)N[C@@H]1C(=O)N2C(C(=O)[O-])=C(C[n+]3ccc(-c4cc(/C([O-])=N/C#N)[nH]n4)cc3)CS[C@H]12)c1nc(N)sc1Cl.[Na+] | 0.43 | 1 | 0.125 | 0.25 | 0.25 | 2 | 0.125 | 2 | 35.4 | 8 | 41500 | – | – | – | –
